Autophagy mod – modulators of autophagy. calls only at 10 µM (by protocol). MEF GFP-LC3 puncta imaging; test concentration mostly 10 µM. AID 463193. 190,000 compounds, 0.98% hits;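 active = percentage of spot-positive cells more than 3 SD above its plate mean, without a fluorescence outlier flag or 80% toxicity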;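 also: spot-positive cell cutoff set from DMSO-treated cells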
bCat KO growth – beta-catenin-lacking colon tumor cell growth suppression; AID 818; HCT116 beta-catenin knockout viability, CellTiter-Glo, 60 h; stronger effect = lower value; 140,000 compounds, 1.5% hits; viability, % at 10 µM;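 active = viability at or under a set limit, the compound median less 4 SD, cut at about 6% in these data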;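 also: 0% = Hyamine 1622 control at 20 µM and 100% = untreated cell control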
Lmaj promast – reduces viability of Leishmania major promastigotes. resazurin fluorescence viability. inhibition, % at 10 µM. 200,000 compounds, 9% hits; in the data active = inhibition above about 50%;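 also: promastigotes grown with compound for 44 hours at 28 °C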
Dynein transport – blocks dynein driven cargo transport along microtubules; 3617.4 mouse cells, GR-EGFP nuclear translocation imaging; test concentration mostly 20 µM; stimulated with dexamethasone, 1 µM; stronger effect = lower value; z-score, hits read low; 220,000 compounds, 0.47% hits;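 active = plate z-score of nuclear minus cytoplasmic receptor signal below a set negative limit, without overly bright fluorescence or cell loss, cut at about -3.5 in these data, passing the limit was not always enough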;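 also: z-score of nuclear minus cytoplasmic ring GR-EGFP intensity difference per well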
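Buffer or medium: tet-free medium with charcoal-stripped serum / Also added: dexamethasone agonist, 1.0 µM final, for 30 min / Timing: induction 48 h, compound 1 h, agonist 30 min / Measured by: high-content fluorescence imaging after fixation / Read-out: nuclear-to-cytoplasmic GR-EGFP distribution per well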
PTEN del growth – PTEN-deleted cell growth suppression | HCT116 PTEN-null viability, CellTiter-Glo, 60 h; stronger effect = lower value | viability, % at 10 µM | 140,000 compounds, 1.2% hits;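 active = viability at or below a set limit, 4 SD under the median of all tested compounds, cut at about 3.7% in these data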;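 also: PTEN knockout HCT116 line with beta catenin targeted HCT116 as companion control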
Numbers without * were called inactive; i = inactive; . = not tested or not shown; + = active, no number. Rows were chosen to be rich in hits. Some 9.2% of all compounds tested hit in one or more screens of this group.

SMILES	Autophagy mod	bCat KO growth	Lmaj promast	Dynein transport	PTEN del growth
COc1ccc(O)c(C(=O)/C=C/c2cc3ccccc3o2)c1	i	.	4	-0.011	.
OC(COc1cccc2ccccc12)CN1CCN(c2ccc(Cl)cc2)CC1 (centres undefined)	.	.	.	1.5	.
O=C(NCCc1ccncc1)Nc1ccccc1	i	98	-6	-0.97	96
CCCOc1ccc(N2C(=O)CC(N(Cc3ccc(OC)cc3)C(=S)Nc3ccccc3)C2=O)cc1 (centres undefined)	i	68	69*	-0.99	55
O=C(CP(=O)(c1ccccc1)c1ccccc1)Nc1nc2ccc(Cl)cc2s1	.	.	.	-0.0087	.
N#C/C(=C\c1cn(Cc2ccccc2C#N)c2ccccc12)C(=O)NCc1cccs1	i	77	-5	1.5	73
CCN1CCN(C(=O)c2oc(=O)c3ccccc3c2-c2ccc(C)cc2)CC1	i	85	-5	-0.061	90
COc1cccc2c1OC1(C)CC2/C(=C(\C)O)C(=O)N1 (centres undefined)	i	100	-2	-0.74	97
COc1ccc(N2C(=O)c3ccccc3NC2c2cccnc2)cc1 (centres undefined)	i	.	59*	0.05	.
Cc1ccccc1OCc1nc(-c2ccc(NC(=O)c3ccc4c(c3)OCO4)cc2)no1	+	61	4	-1	46
CCOc1ccc(-c2noc(-c3ccncc3)n2)cc1OCC	i	111	93*	-0.4	97
Cc1cc2c(cc1C)CSC(c1ccc3ccccc3c1O)SC2	i	102	-11	1.2	91
COc1ccc(NC(=S)N2CCN(CCN=CC3=C(O)CC(c4ccccc4)CC3=O)CC2)cc1 (centres undefined)	i	98	53*	-0.47	97
Cc1cc(C)cc(NC(=S)/C(=C(\[O-])c2ccc(Cl)cc2Cl)[n+]2ccccc2)c1	i	.	27	-0.63	.
COc1ccc(-n2c(C)cc(-c3cn4cccc(C)c4n3)c2C)cc1	i	.	63*	-0.084	.
COc1ccccc1NC(=O)CSCc1ccc([N+](=O)[O-])cc1	i	.	-1	-0.55	.
COc1ccc(C2SCCN2C(=S)Nc2cccc(Cl)c2)cc1 (centres undefined)	i	88	80*	0.27	86
Cc1ccc(-c2c(C(=O)NCc3ccc(F)cc3)oc(=O)c3ccccc23)cc1	i	94	74*	0.89	92
CCN(CCNC(=O)CN(C)S(=O)(=O)c1cccc2nsnc12)c1ccccc1	i	76	95*	0.038	71
CCC(C)(C)c1nnc(NC(=O)c2ccc([N+](=O)[O-])cc2)s1	i	91	-2	-0.13	93
CN(C)S(=O)(=O)N1CCC(CO)(Cc2cccc(C(F)(F)F)c2)CC1	i	.	10	-0.31	.
C=CCn1c(=O)c(C(=O)Nc2ccccc2S(N)(=O)=O)c(O)c2ccccc21	i	.	3	2.5	.
CCn1cc(C(C)(C)C)c(C#N)c1NC(C)=O	+	90	0	0.16	93
CC(=O)NC1=NN(C(C)=O)C(c2ccccn2)S1 (centres undefined)	i	.	0	-0.9	.
CCOC(=O)C1=C(O)/C(=C/c2ccc(OCC(=O)O)c(OCC)c2)SC1=Nc1ccc(C)cc1	i	.	4	-0.68	.
SMILES	Autophagy mod	bCat KO growth	Lmaj promast	Dynein transport	PTEN del growth
Cc1nn(Cc2c(Cl)cccc2Cl)c(C)c1NC(=O)CCCn1nc(C)c([N+](=O)[O-])c1C	i	85	66*	-0.51	98
O=C(N/N=C/c1ccsc1)c1ccc2ccccc2n1	i	.	-1	1.8	.
COCCN(C(=O)c1ccccc1OC1CCN(S(C)(=O)=O)CC1)C(C)C	i	.	-2	0.54	.
Cc1nnc2c3ccccc3c(-c3ccc(O)cc3)nn12	i	82	-1	-0.39	76
O=C(Oc1ccc(NC2=C(Cl)C(=O)c3ccccc3C2=O)cc1)c1ccc([N+](=O)[O-])cc1	i	0.9*	8	-0.53	1.1*
O=C(CSc1nnc(NC(=O)C2CC2)s1)NCc1ccco1	i	90	59*	1.3	90
Cc1ccc(C(O)(c2ccccc2)c2ccccc2C(C)N(C)C)c(C)c1 (centres undefined)	i	3.5*	100*	0.67	1.8*
CN(C)S(=O)(=O)c1ccc(Oc2ccccc2)cc1	i	93	98*	-0.22	100
CC1=C(C(=O)Nc2ccccc2)C(c2cccs2)NC(=O)N1 (centres undefined)	i	.	-1	-0.66	.
O=C(NC(=O)N1CCN(C(c2ccccc2)c2ccccc2)CC1)c1ccccc1	.	.	.	-0.6	.
CC(C)n1cc(/C=C2/NC(=O)N(c3cccc(Cl)c3)C2=O)c2ccccc21	+	29	9	-0.97	27
COC(=O)c1ccc(CN2CCCCC2)cc1	.	.	.	-0.9	.
CC(C)(C)N1CCC1C(N)=O (centres undefined)	.	.	.	-0.18	.
Cc1ccccc1NC(=O)N1CCN(c2ncccn2)CC1	i	.	-4	1.1	.
CC(C)(C)c1ccccc1NC(=S)NC1CCCCC1	i	.	19	0.27	.
CSc1nc(N)nc(N(C)C)n1	.	.	.	0.61	.
CCC(C)(C)n1nnnc1C(c1cccnc1)N1CCCC(C)C1 (centres undefined)	i	.	87*	-0.94	.
Cc1ccc(CNC(=O)Cn2c(=O)oc3ccccc32)o1	i	100	-3	0.42	98
COc1cccc(OCCCn2cc(/C=C3/C(=N)N4C=C(C)SC4=NC3=O)c3ccccc32)c1	i	66	95*	0.8	53
CCN(CC)S(=O)(=O)c1ccc(NC2CCCc3ccccc32)nc1 (centres undefined)	i	0.6*	-4	0.16	0.5*
COCCCNC(=O)c1c(N)n(-c2ccc3c(c2)OCO3)c2nc3ccccc3nc12	i	72	28	-0.54	37
CCC(C)C(=O)Nc1nc(C)c(-c2csc(Nc3cc(OC)ccc3OC)n2)s1 (centres undefined)	i	67	57*	0.55	61
CCOc1ccccc1CN1CCN(S(=O)(=O)CC)CC1	i	88	82*	0.18	92
Cn1c(CNc2ccccc2O)nc2ccccc21	.	63	89*	1.1	71
O=C(Cc1ccccc1F)Nc1nc(-c2cccnc2)cs1	i	.	52*	-0.0041	.
SMILES	Autophagy mod	bCat KO growth	Lmaj promast	Dynein transport	PTEN del growth
N#Cc1c(N2CCCC(O)C2)nc(N)c2c(N)nc3c(c12)CC(=O)N3C12CC3CC(CC(C3)C1)C2 (centres undefined)	i	13	99*	-1.2	18
CCOC(=O)c1sc2nc(C)nc(SCC(=O)NC(C)CCc3ccccc3)c2c1C (centres undefined)	i	88	96*	0.65	101
CN1/C(=C\C=[N+](C)c2ccccc2)C(C)(C)c2ccccc21	i	8	100*	-0.24	9
Cc1ccc(OP(=O)(Nc2c(C)n(C)n(-c3ccccc3)c2=O)Oc2ccc(C)cc2)cc1	i	84	69*	0.93	96
COc1cc(C(=O)Nc2cccc3ncccc23)cc(OC)c1OC	i	98	-7	-0.79	92
Cc1nn(Cc2ccc(Cl)cc2Cl)c(C)c1NC(=O)c1ccc(COc2cc(Cl)ccc2Cl)o1	i	47	15	-1.3	49

Bioassay records: PubChem, several laboratories
